# SIAE inh = human SIAE inhibitors, primary screen, biochemical, fluorescence polarization, FP-Rh probe, 1536-well HTS; Sialate O-acetylesterase (Homo sapiens), Q9HAT2; SIAE FP-Rh probe binding; inhibition, % at 9.66 µM; hit rate 0.69% among 370,000;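 active = inhibition above a cutoff: mean of compounds within the control limits plus 3 SD of those, cut at about 17% in these data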;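 note: 0% = plate median of compound wells and 100% = probe without SIAE protein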
# Target sequence (Q9HAT2 whole entry, looked up): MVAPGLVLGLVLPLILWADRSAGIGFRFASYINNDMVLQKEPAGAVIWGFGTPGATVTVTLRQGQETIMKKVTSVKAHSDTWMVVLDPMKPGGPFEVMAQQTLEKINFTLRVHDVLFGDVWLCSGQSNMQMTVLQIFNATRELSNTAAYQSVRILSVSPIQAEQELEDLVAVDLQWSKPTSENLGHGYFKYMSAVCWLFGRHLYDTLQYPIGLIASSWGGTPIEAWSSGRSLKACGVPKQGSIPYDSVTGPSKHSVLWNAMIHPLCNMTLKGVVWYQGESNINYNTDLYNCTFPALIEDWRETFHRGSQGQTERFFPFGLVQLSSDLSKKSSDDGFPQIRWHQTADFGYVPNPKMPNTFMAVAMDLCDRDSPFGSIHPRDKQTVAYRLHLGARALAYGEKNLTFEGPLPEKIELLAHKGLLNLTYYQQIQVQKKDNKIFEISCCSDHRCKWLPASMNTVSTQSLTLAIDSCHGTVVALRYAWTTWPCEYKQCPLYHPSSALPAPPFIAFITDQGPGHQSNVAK
# PRMT1 inh = PRMT1 methyltransferase inhibitors, primary screen, biochemical, fluorescence polarization; hit rate 1.3% among 370,000; recombinant PRMT1, activity-based probe fluorescence polarization; inhibition, % at 2.79 µM;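 active = inhibition above about 21% made by adding two undisclosed values, limit read from the data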
# ABHD4 inh = ABHD4 inhibitors, primary screen, biochemical, fluorescence polarization, mouse; (Lyso)-N-acylphosphatidylethanolamine lipase (Mus musculus), Q8VD66; purified mABHD4, FP-Rh probe fluorescence polarization; inhibition, % at 8.92 µM; hit rate 0.54% among 370,000; AID 720543, 2013;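 active = inhibition exceeding the mean over every tested compound plus 3 SD, cut at about 30% in these data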;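 note: 0% = plate median of compound wells and 100% = S159A mutant with DMSO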
#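 Doses – 8.92 µM, single dose · Material – wild-type mouse ABHD4 protein · Replication – single well per compound (singlicate) · Measure – percent inhibition of probe binding, normalized to plate controls · Schedule – 45 min compound pre-incubation plus 60 min probe step, 25 °C · Detection – fluorescence polarization with parallel and perpendicular emission, 525/598 nm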
# rCAG binder = binders of r(CAG) RNA repeats, primary screen, biochemical, fluorescence; r(CAG) RNA repeat, TO-PRO-1 dye displacement fluorescence; inhibition, % at 3 µM; hit rate 1.3% among 370,000; AID 651821, 2012;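 active = inhibition above the plate cutoff, the mean of all test compounds on that plate plus 3 SD, cut at about 35% in these data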;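 note: 0% = DMSO alone and 100% = 100 µM mitoxantrone as full dye displacement; higher means more dye released from RNA so lower well fluorescence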
# HTRA1 inhibitor = HTRA1 serine protease inhibitors, primary screen, biochemical, fluorescence polarization, HTS; hit rate 0.5% among 340,000; inhibition, % at 5.96 µM; AID 504803, 2011; recombinant HTRA1, FP-rhodamine activity-based probe; in the data active = inhibition above about 36%;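 note: 0% = enzyme with DMSO and 100% = wells lacking enzyme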
# rCAG binder conf = small molecules binding CAG repeat RNA – biochemical, fluorescence, confirmation; AID 652065, 2013; shares compounds with rCAG binder; r(CAG) RNA repeat, TO-PRO-1 dye displacement fluorescence; inhibition, % at 3 µM; hit rate 70% among 4,300;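 active = inhibition above a per-plate cutoff, the mean inhibition of sample wells plus 3 SD, cut at about 35% in these data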;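 note: loss of TO-PRO-1 fluorescence as compound displaces dye from 1x1 AA loop RNA; 0% = DMSO only wells and 100% = 100 µM mitoxantrone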
# dCAG dye counter = displacement of TO-PRO-1 from CAG DNA duplex, counter-screen for rCAG RNA repeat binder project, biochemical, fluorescence, TO-PRO-1 dye, d(CAG) DNA oligo; shares compounds with rCAG binder; d(CAG) DNA oligo TO-PRO-1 dye displacement; inhibition, % at 3 µM; hit rate 94% among 4,300;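 active = inhibition above its plate's cutoff, the mean test-well inhibition plus 3 SD, cut at about 4.8% in these data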;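 note: 0% = DNA dye mix with DMSO and 100% = 100 µM mitoxantrone; hits displace the dye from DNA and so lower well fluorescence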
# * = called active by the depositor; · = not tested or not shown. An excerpt weighted towards active compounds, which were near 3.3% of everything screened.
SMILES,SIAE inh,PRMT1 inh,ABHD4 inh,rCAG binder,HTRA1 inhibitor,rCAG binder conf,dCAG dye counter
Cc1cc(C)cc(Nc2nc3ccccc3c(=O)[nH]2)c1,6,-2,10,41*,-4,14,16*
C=CCOc1c(Br)cc(CNc2ccc(NC(=O)CCC)cc2)cc1OCC,7,3,3,-1,3,·,·
COc1cccc(/C=C(/C#N)c2ccc(F)cc2)c1OCc1cccc(C(=O)O)c1,-7,4,-6,51*,-15,49*,15*
Oc1ccc(C=NN=C2c3ccccc3-c3ccccc32)c(O)c1,-23,0,-12,49*,-41,49*,32*
O=S(=O)(Nc1cccc(S(=O)(=O)N2CCCCC2)c1)c1ccc(Cl)s1,-5,1,2,46*,2,35*,12*
O=C(CN1C(=O)S/C(=C\C=C\c2ccccc2)C1=O)Nc1ccc(C(=O)O)cc1,-4,12,-43,54*,-33,46*,18*
Cc1ccc(SCC(=O)Nc2oc(C)c3c(C)n[nH]c(=O)c23)cc1C,-9,7,1,4,-10,·,·
CC(C)(C)c1csc(NC(=O)Cc2ccc(S(=O)(=O)N3CCOCC3)s2)n1,-8,5,-2,11,-10,·,·
COc1ccc(C2=NN(c3nc4ccccc4s3)C(=O)/C2=C\N(C)C)cc1,-9,0,8,46*,3,38*,13*
COc1cc(OC)cc(C(=O)N[C@H](C(=O)Nc2cc(C)cc(C)c2)C(C)C)c1,-1,3,-1,-3,-11,·,·
O=[N+]([O-])c1ccc(Cl)c(S(=O)(=O)Nc2cccc(-c3ccc(N4CCOCC4)nn3)c2)c1,-1,-3,5,38*,5,32,9.9*
COc1ccc2nc(Nc3nc4cc5c(cc4s3)OCO5)sc2c1,16,4,12,44*,13,32,20*
COc1ccc(CC(N)c2csc(Nc3ccc(S(C)(=O)=O)cc3)n2)cc1 (stereo unspecified),0,3,8,10,·,·,·
CCOc1cc(C(=O)Nc2ccc(S(=O)(=O)NC3=NCCCCC3)cc2)cc(OCC)c1OCC,-5,0,0,-9,-8,·,·
COC(=O)C(Cc1c[nH]c2ccccc12)NC(=O)c1ccc2nc[nH]c2c1 (stereo unspecified),1,0,2,0,0,·,·
COc1cccc(OCCOc2ccc(/C=C3\C(=N)N4N=C(S(C)(=O)=O)SC4=NC3=O)cc2OC)c1,-9,1,-74,52*,-14,91*,75*
CCOC(=O)[C@@]12CCCC=C1N(CCc1ccc(Cl)cc1)C(=O)[C@H]2CC(=O)N1CCC(c2ccccc2)CC1,7,-7,-10,6,·,·,·
Cc1ccc(S(=O)(=O)CCSc2cccc(C(=O)Nc3ccccc3C(=O)O)c2)cc1,-32,77*,-56,80*,-9,83*,52*
O=C(Nc1ccccc1C(=O)O)c1cccc(NC(=O)c2ccccc2Br)c1,-21,0,-11,48*,-19,33,9.5*
COc1ccc(S[C@]2(C(=O)N3CCOCC3)CC(=O)N(C(=O)Nc3ccc(C)c(Cl)c3)[C@@H]2c2ccc(OC)cc2)cc1,-7,11,-15,14,·,·,·
Cc1cc(/C=C2\C(=N)N3N=C(S(C)(=O)=O)SC3=NC2=O)c(C)n1Cc1ccccc1,-9,-3,-10,66*,-12,89*,62*
Cc1nc(SCC(=O)c2ccccc2)[nH]c(=O)c1Oc1ccc(Cl)cc1,2,1,-6,41*,-5,35*,8.5*
O=C(CSc1nnc(-c2cccs2)o1)Nc1cc(Cl)cc(Cl)c1,1,-2,-13,7,·,·,·
COc1ccccc1C(=O)CSc1n[nH]c(N)n1,-1,4,-9,10,5,·,·
Cc1cc(N2C(=O)C(O)=C(C(=O)c3ccco3)C2c2cccc(Oc3ccccc3)c2)no1 (stereo unspecified),-2,2,5,58*,-13,59*,21*
SMILES,SIAE inh,PRMT1 inh,ABHD4 inh,rCAG binder,HTRA1 inhibitor,rCAG binder conf,dCAG dye counter
CC1CCc2nc3ccc(S(=O)(=O)N4CCC(C(=O)NCc5ccccc5Cl)CC4)cc3c(C(=O)O)c2C1 (stereo unspecified),-6,2,0,47*,-21,54*,21*
COc1cc(C(=O)NC2CCCCN(Cc3cccc(C(F)(F)F)c3)C2=O)cc(OC)c1OC (stereo unspecified),3,-1,-5,2,·,·,·
O=C(O)c1ccc(NS(=O)(=O)c2cccc(C(=O)Nc3ccc(Br)cc3)c2)cc1,-8,1,-19,13,-1,·,·
CNC(=O)c1ccc(-c2sc3nc(N4CCOCC4)c4c(c3c2N)CC(C)(C)OC4)o1,4,-2,6,1,2,·,·
CCc1ccc(C(=O)/C=C/c2ccc([N+](=O)[O-])o2)cc1,0,19,18,38*,6,17,11*
CC1Cc2cc(/C=C3/SC(=S)NC3=O)ccc2O1 (stereo unspecified),-21,0,-11,37*,-13,23,5.9*
COc1cc(/C=C2\SC(=S)N(NC(=O)c3ccccc3O)C2=O)ccc1O,-98,5,-159,55*,-183,34,13*
O=C(CSC1=NS(=O)(=O)c2cc(Cl)ccc2N1)Nc1ccccc1F,3,3,-13,59*,-13,35,6.8*
COc1cc(/C=C/c2ccc3cccc([N+](=O)[O-])c3n2)ccc1OCC(=O)O,-20,8,3,48*,-2,47*,13*
COC(=O)c1ccc2nc(-c3ccc(F)cc3)c(Cc3cccc(F)c3)n2c1,-2,1,-2,5,·,·,·
O=C(O)CC/C(=C\c1cc([N+](=O)[O-])ccc1Cl)c1nc2ccccc2s1,-4,3,-10,25,-6,·,·
O=C(NCC1CCCO1)c1ccc([N+](=O)[O-])s1 (stereo unspecified),-1,-3,1,36*,1,1,1
CC1CCN(S(=O)(=O)c2ccc(NC(=O)c3ccncc3)cc2)CC1,-4,4,-2,-4,-11,·,·

# High-throughput results deposited in PubChem BioAssay by The Scripps Research Institute Molecular Screening Center.
